Experimental data collected from several papers.
Each line is one published result; the experiments were not run side by side.
Target: Discoidin domain-containing receptor 2 (DDR2, Homo sapiens, UniProt Q16832)
Residues used in one study (Q16832 22-855): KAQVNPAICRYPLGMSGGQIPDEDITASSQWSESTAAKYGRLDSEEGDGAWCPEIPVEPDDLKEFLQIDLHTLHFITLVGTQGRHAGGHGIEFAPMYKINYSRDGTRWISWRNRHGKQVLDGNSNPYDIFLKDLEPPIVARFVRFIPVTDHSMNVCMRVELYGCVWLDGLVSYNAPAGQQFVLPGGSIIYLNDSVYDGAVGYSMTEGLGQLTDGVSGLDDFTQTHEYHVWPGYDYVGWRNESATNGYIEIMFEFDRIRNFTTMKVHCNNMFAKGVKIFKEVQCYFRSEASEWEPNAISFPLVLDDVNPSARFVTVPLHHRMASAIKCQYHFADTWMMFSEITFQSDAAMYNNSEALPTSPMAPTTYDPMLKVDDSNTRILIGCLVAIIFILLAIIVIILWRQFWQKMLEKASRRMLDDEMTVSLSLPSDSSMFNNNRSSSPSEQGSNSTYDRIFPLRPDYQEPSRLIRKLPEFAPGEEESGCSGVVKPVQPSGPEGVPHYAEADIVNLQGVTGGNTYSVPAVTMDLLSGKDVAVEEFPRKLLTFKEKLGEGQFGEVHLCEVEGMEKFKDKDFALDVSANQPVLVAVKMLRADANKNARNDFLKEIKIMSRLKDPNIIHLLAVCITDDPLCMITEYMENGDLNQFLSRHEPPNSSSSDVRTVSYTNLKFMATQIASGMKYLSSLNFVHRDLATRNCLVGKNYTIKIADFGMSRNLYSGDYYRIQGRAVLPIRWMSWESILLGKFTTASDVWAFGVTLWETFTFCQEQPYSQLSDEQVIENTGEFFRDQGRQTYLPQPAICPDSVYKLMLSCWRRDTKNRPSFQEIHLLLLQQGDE

Structure (SMILES) | test | conditions | quantity | value
Cn1cncc1[C@@](O)(COc1ccc(C#N)cc1-c1ccc(OC(F)(F)F)cc1)c1ccc(C#N)cc1 | cell-free assay, competition with immobilised ligand | 1 µM | remaining binding | 95%
COc1cc(Nc2ncc(F)c(Nc3ccc4c(n3)NC(=O)C(C)(C)O4)n2)cc(OC)c1OC | binding, competition with immobilised ligand | 10 µM | inhibition | 86%
O=c1[nH]c2ccccc2n1C1CCN(Cc2ccc(-c3[nH]c4cc5ncnc5cc4nc3-c3ccccc3)cc2)CC1 | cell-free assay | 0.5 µM | remaining signal | 99.2%
Cn1cc(-c2cccc(N3CCc4c(sc5c4CC(C)(C)C5)C3=O)c2CO)cc(Nc2ccncn2)c1=O | enzyme activity, inhibitor | 1 µM | inhibition | 1%
C#Cc1n[nH]c2c(-c3cn([C@@H](C)c4ccccn4)c(=O)[nH]c3=O)cc(F)cc12 | enzyme activity, inhibitor | 0.1 µM | inhibition | 0.9%
COc1ncccc1-c1cnn2ccc(N3CCN(C(=O)OC(C)C)CC3)nc12 | binding, competition with immobilised ligand | 1 µM | remaining binding | 36%
Cc1nn(C)cc1-c1nc2c(N3CCN(Cc4ccc(Cl)cc4)CC3)c(Cl)cnc2[nH]1 | binding, competition with immobilised ligand | 1 µM | remaining binding | 96%
Nc1ncc(-c2nc(N3CCOCC3)nc(N3CCOCC3)n2)c(C(F)F)n1 | cell-free assay, competition with immobilised ligand | 10 µM | remaining binding | 57%
C#Cc1n[nH]c2c(-c3cn([C@@H](C)c4ccccc4)c(=O)[nH]c3=O)cc(F)cc12 | enzyme activity, inhibitor | 0.1 µM | inhibition | -1.1%
Cn1cc(-c2cc(F)cc(N3CCn4c(cc5c4CCCC5)C3=O)c2CO)cc(Nc2ccc(N3CCN(C4COC4)CC3)cn2)c1=O | enzyme activity, inhibitor | 0.1 µM | inhibition | -7%
CC(C)(C)c1cc(C=C(C#N)C#N)cc(Br)c1O | enzyme activity, inhibitor | 0.5 µM | remaining activity | 105%
N#CC1(c2ccccn2)CCN(Cc2cc(C(=O)O)c(=O)n3ccccc23)CC1 | cell-free assay, competition with immobilised ligand | 1 µM | remaining binding | 100%
